Source: PubChem
Shown are actives, neighbours in structure and some others; about 1.5% of the full set was active somewhere.
CCR6 antagonist = blocks CCL20-driven beta-arrestin recruitment at human CCR6. CHO-K1 CCR6 PathHunter beta-arrestin, luminescence, CCL20-stimulated. P51684. inhibition, % at 20 µM. actives 0.49% (n = 340,000);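 active = compounds whose inhibition of the agonist-driven luminescence signal at 20 µM reaches about 50%, limit read from the data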;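 note: cells stimulated with CCL20 at 14 nM final; plate controls were DMSO with CCL20 for no effect and DMSO without agonist for full effect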
Target sequence (P51684 whole entry, looked up): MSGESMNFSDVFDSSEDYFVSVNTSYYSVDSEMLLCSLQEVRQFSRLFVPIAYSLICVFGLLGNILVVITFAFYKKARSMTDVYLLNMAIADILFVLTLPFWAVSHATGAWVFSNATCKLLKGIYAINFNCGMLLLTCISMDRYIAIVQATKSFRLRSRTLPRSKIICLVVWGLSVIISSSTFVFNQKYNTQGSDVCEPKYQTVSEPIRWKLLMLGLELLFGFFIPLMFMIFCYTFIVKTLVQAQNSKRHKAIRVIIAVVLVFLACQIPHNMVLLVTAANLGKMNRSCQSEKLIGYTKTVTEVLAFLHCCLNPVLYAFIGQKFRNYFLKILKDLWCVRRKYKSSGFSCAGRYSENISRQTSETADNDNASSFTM
APJ antagonist = APJ receptor antagonism | CHO-K1 APJ beta-arrestin complementation, luminescence | P35414 | inhibition, % at 20 µM | AID 2521 | actives 0.32% (n = 330,000);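 active = inhibition above about 40% at 20 µM, limit read from the data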;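 note: cells challenged with 10 nM apelin-13 agonist together with compound; plate controls were apelin-13 plus DMSO wells for no effect and DMSO wells lacking apelin-13 for full effect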
CXCR6 inh = CXCR6 (human) receptor inhibition; CHO-K1 PathHunter CXCR6 beta-arrestin, luminescence; inhibition, % at 20 µM; actives 0.36% (n = 360,000); AID 602244; in the data active = inhibition above about 34%, passing the limit was not always enough;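 note: antagonist mode with CXCL16 agonist at 10 nM final; 0% = 10 nM CXCL16 with DMSO and 100% = unstimulated wells without agonist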
EBI2 antag = EBI2 (human) antagonism | EBI2 beta-arrestin recruitment, luminescence, 7a,25-OHC stimulated | inhibition, % at 5 µM | actives 0.81% (n = 360,000) | AID 651636; in the data active = inhibition above about 38%;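 note: enzyme fragment complementation signal reports receptor beta-arrestin coupling in cells; 0% = agonist plus DMSO wells and 100% = wells without agonist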
APJ ag = activates the human apelin receptor APJ; activation, % at 20 µM; CHO-K1 APJ PathHunter beta-arrestin, luminescence; 0% DMSO wells, 100% apelin; P35414; actives 0.11% (n = 330,000);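 active = activation more than six SD over the plate average, tested at 20 µM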;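 note: 0% = DMSO alone and 100% = apelin-13 at 10 nM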
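Incubation: overnight seeding, 90 min compound at 25 °C, 1 h detection; test system: PathHunter CHO-K1 APJ (AGTRL-1) beta-arrestin reporter cells; amount: 1000 cells/well; doses: one dose, 20 µM compound, 1% DMSO; measured by: beta-gal luminescence; measure: agonist-driven arrestin binding to APJ; benchmarks: negative DMSO alone, positive Apelin-13 at 10 nM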
EBI2 conf = confirmation of human EBI2 receptor antagonists; shares compounds with EBI2 antag; EBI2 beta-arrestin luminescence, 7a,25-OHC antagonism; inhibition, % at 5 µM; actives 29% (n = 2,400); AID 651997;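 active = inhibition of at least 50%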
EBI2 ag = EBI2 agonism counter-screen; shares compounds with EBI2 antag; EBI2-expressing cells, agonist mode, luminescence, 60 min; 0% vehicle, 100% 7α,25-dihydroxycholesterol control; activation, % at 5 µM; 2,400 tested, under 10 active; AID 652000;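 active = activation of at least 50%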
bGal cs = inhibits E. coli beta-galactosidase, counter-screen for EBI2 antagonists | shares compounds with EBI2 antag | purified beta-galactosidase, luminescent Galacton Star, 15 min | inhibition, % at 5 µM | actives 1% (n = 2,400);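 active = replicate-average signal at least 3 plate SD below neutral wells, shown as high inhibition, flagging enzyme-inhibiting false positives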;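 note: 0% = DMSO wells with enzyme and 100% = wells lacking enzyme; higher means stronger loss of beta-gal luminescence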
Active calls of the source: *; / = no result shown.

SMILES | CCR6 antagonist | APJ antagonist | CXCR6 inh | EBI2 antag | APJ ag | EBI2 conf | EBI2 ag | bGal cs
CN1CCN(S(=O)(=O)c2cc([N+](=O)[O-])ccc2N/N=C/c2ccc(Cl)cc2)CC1 | -3 | 8 | 3 | -9 | 4 | / | / | /
CC(C)(C)c1cc(CCC(=O)NNC(=O)c2ccco2)cc(C(C)(C)C)c1O | 1 | -3 | -6 | 7 | 3 | / | / | /
Nc1ncc(S(=O)(=O)c2ccc(Cl)cc2)c(N)n1 | -4 | -1 | -6 | 8 | -2 | / | / | /
CCc1nc(SCC(=O)Nc2ccc(Br)cn2)n[nH]1 | / | 0 | 1 | -4 | -1 | / | / | /
Cc1ccc(S(=O)(=O)N2CCN(C(=O)COC(=O)c3ccc(O)cc3)CC2)c(C)c1 | 4 | -7 | 3 | -1 | -2 | / | / | /
Cc1ccc(C(=O)Nc2ccccc2C(=O)NCc2ccco2)cc1S(=O)(=O)N1CCCCC1 | 26 | -1 | 12 | 44* | -4 | 28 | 0 | 8
CCc1c(-c2ccc(Br)cc2)ncn1Cc1cccc(-c2ccccc2)c1 | / | / | / | 1 | / | / | / | /
O=C(CSc1ccc2nc(-c3ccccc3)cn2n1)NCC1CCCO1 (configuration not stated) | -6 | 26 | 1 | 6 | -2 | / | / | /
CC(C)(C)NC(=O)C1CCN(C(=O)c2ccc(-c3ccccc3)cc2)CC1 | 11 | 4 | -7 | 48* | -3 | 47 | 0 | -16
Cc1ccc(/C=C/C(=O)OCC(=O)NC(=O)NCc2ccccc2)cc1 | 8 | -16 | 8 | 46* | -2 | 14 | -1 | -7
COc1ccc(N2CC(C(=O)Nc3ccc(S(=O)(=O)N4CCCC4)cc3)CC2=O)cc1 (configuration not stated) | 6 | 9 | 0 | 50* | 0 | 17 | 0 | -12
O=C(COc1ccc(Cl)cc1)N1CCN(Cc2ccc3c(c2)OCO3)CC1 | -1 | 4 | -4 | 87* | -2 | 61* | -1 | -14
COc1ccc(CCC(=O)N2CCN(S(=O)(=O)c3ccc(OC)c([N+](=O)[O-])c3)CC2)cc1 | / | / | -5 | 54* | / | 44 | 1 | -1
O=C1c2ccccc2C(c2nnnn2C2CCCCC2)N1CCc1ccc(O)cc1 (configuration not stated) | / | / | 1 | 10 | / | / | / | /
COc1cc(/C=N/NC(=O)c2ccncc2)ccc1OC(=O)c1cccc(F)c1 | 5 | -31 | -14 | 9 | 23 | / | / | /
COc1ccc(CCC(=O)N2CCN(S(=O)(=O)c3ccc4ccccc4c3)CC2)cc1 | 18 | 3 | 1 | 64* | -2 | 35 | 0 | -15
COc1ccc(N2CC(C(=O)Nc3ccc(S(=O)(=O)N4CCCCC4)cc3)CC2=O)cc1 (configuration not stated) | 16 | -13 | 1 | 75* | -2 | 56* | 1 | 0
COC(=O)c1ccc(C(=O)OC)c(NC(=O)C2CC(=O)N(C3CCCC3)C2)c1 (configuration not stated) | 12 | / | 10 | 0 | / | / | / | /
Cc1ccc(C(=O)NCc2ccc3c(c2)OCO3)c(Cl)c1 | / | / | 2 | -7 | / | / | / | /
Cc1cccc(N2C(=O)/C(=C\c3ccc(OC(F)F)cc3)c3ccccc3C2=O)c1 | 10 | -3 | -8 | 61* | 2 | 49 | 0 | 4
OC[C@@H]1CN(Cc2ccc(-c3ccccc3)cc2)C[C@H](n2cnc3c(NC4CC4)ncnc32)O1 | / | / | -4 | 65* | / | 65* | -2 | -11
